Test results taken from ChEMBL document CHEMBL3108739, “Activation and inhibition of thermosensitive TRP channels by voacangine, an alkaloid present in Voacanga africana, an African tree” (J Nat Prod, 2014).
Calls of active or inactive are those of the source. The calls are words filed in the database; no cut-off is given here.

Columns and labels:
[1] = target: Transient receptor potential cation channel subfamily M member 8 (Mus musculus) (UniProt Q8R4D5); assay: (§1) Antagonist at TRPM8 isolated from mouse dorsal root ganglion cells expressed in HEK T-REx cells assessed as inhibition of menthol-induced intracellular Ca2+ influx by fluorescence-based assay; assay type: cell-based
Transient receptor potential cation channel subfamily M member 8 (Mus musculus), sequence (Q8R4D5 whole entry): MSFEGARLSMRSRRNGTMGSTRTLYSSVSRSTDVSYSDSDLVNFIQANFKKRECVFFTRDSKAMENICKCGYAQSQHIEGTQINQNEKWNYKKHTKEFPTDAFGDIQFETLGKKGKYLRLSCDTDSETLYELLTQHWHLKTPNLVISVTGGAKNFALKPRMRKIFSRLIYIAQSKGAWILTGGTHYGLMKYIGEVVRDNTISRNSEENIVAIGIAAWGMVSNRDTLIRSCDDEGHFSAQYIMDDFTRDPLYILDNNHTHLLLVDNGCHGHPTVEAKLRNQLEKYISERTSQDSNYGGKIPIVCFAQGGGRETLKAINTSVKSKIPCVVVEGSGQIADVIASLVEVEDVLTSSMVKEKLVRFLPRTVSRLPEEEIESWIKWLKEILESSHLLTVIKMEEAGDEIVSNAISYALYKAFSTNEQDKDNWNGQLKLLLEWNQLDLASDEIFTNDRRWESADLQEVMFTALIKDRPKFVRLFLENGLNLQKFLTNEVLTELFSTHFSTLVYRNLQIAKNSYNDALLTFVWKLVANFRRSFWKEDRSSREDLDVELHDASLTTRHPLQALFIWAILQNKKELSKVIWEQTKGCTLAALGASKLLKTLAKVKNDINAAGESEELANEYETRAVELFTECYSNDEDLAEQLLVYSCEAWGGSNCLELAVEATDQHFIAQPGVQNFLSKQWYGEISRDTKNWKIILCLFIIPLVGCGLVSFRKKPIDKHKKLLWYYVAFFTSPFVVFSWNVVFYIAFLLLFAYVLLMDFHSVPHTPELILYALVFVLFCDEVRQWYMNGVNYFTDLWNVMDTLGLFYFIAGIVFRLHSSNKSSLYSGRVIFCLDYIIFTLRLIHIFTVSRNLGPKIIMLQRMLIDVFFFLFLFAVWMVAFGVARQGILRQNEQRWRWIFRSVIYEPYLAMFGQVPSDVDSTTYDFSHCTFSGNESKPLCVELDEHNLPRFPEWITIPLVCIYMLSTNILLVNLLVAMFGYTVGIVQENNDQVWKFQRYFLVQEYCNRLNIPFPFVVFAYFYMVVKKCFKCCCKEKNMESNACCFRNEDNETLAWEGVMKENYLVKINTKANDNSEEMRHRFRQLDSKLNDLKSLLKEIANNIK
Outline: (§2)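 Tetracycline-induced mTRPM8 in HEK T-REx, Fluo-4 Ca2+ at 37 °C. Antagonists (e.g. 0.01−100 μM, CNA up to 500 μM) preincubated 3 min before 10 μM menthol. IC50 from dose−inhibition curves, data as % of 10 μM menthol; n = 4−12.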

[2] = target: Transient receptor potential cation channel subfamily M member 8 (Mus musculus, UniProt Q8R4D5); assay: as §1; assay type: cell-based; outline: as §2
Transient receptor potential cation channel subfamily M member 8, sequence (Q8R4D5 whole entry): as above

[3] = target: T1, Transient receptor potential cation channel subfamily V member 1 (Homo sapiens, UniProt Q8NER1); assay: Antagonist activity at human brain TRPV1 expressed in HEK293T cells assessed as inhibition of CAP-induced intracellular Ca2+ influx by fluorescence-based assay; assay type: cell-based, HEK-293T
T1 sequence (Q8NER1 whole entry): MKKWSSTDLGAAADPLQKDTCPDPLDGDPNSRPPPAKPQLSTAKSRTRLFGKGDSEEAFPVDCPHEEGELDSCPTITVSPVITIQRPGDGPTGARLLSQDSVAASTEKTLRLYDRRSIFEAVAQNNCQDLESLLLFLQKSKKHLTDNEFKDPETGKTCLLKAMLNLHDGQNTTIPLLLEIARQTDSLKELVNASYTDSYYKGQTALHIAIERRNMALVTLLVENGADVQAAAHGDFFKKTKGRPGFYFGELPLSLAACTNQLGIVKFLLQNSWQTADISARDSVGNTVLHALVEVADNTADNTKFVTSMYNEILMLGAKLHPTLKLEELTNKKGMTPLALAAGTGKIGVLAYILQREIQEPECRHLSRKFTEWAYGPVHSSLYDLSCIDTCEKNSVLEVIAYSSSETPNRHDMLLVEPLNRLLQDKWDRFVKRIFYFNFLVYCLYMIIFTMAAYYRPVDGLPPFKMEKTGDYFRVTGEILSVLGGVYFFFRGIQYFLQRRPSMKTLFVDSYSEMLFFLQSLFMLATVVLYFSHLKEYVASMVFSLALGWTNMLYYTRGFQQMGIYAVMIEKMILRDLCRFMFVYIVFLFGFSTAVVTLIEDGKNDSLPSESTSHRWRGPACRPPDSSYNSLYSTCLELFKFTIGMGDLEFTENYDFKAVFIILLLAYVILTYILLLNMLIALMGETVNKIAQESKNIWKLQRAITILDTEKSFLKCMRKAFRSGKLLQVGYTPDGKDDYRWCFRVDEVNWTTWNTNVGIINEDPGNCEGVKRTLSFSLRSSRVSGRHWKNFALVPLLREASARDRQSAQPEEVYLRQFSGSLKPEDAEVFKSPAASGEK
Outline: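 hTRPV1-HEK293T, Fluo-4 Ca2+ at 37 °C; antagonist (0.3−100 μM) preincubated 3 min then 0.01 μM capsaicin; DMSO final 0.1−1%. IC50 from dose−inhibition curves; data as % of 10 μM capsaicin.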

[4] = target: T1, Transient receptor potential cation channel subfamily V member 1; assay: Competitive antagonist activity at human brain TRPV1 expressed in HEK293T cells assessed as inhibition of CAP-induced intracellular Ca2+ influx preincubated for 3 mins followed by CAP challenge by Schlid plot analysis; assay type: cell-based
Outline: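 hTRPV1-HEK293T; capsaicin curves 0.0001−10 μM with 10, 30, 50 μM compound after 3 min preincubation. Schild plots (log(dose ratio − 1) vs log antagonist), six series; slope not differing from unity taken as competitive; KB derived.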

[5] = target: T1, Transient receptor potential cation channel subfamily V member 1; assay: Competitive antagonist activity at […] Wistar rat DRG neurons assessed as inhibition of CAP-induced intracellular Ca2+ influx at 100 uM preincubated for 3 mins followed by CAP challenge; assay type: cell-based
Outline: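 Primary DRG neurons from 4-week-old Wistar rats, collagenase-dissociated, cultured with NGF 24−36 h. Fluo-4 Ca2+ imaging with superfusion of 0.1 μM capsaicin and 100 μM compound.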

[6] = target: Transient receptor potential cation channel subfamily A member 1 (Homo sapiens, UniProt O75762); assay: Agonist activity at TRPA1 isolated from human W138 cells expressed in HEK293T cells assessed as intracellular Ca2+ influx at 100 uM by Fluo-4 AM staining-based fluorescence analysis in presence of antagonist HC-030031; assay type: cell-based
Transient receptor potential cation channel subfamily A member 1, sequence (O75762 whole entry): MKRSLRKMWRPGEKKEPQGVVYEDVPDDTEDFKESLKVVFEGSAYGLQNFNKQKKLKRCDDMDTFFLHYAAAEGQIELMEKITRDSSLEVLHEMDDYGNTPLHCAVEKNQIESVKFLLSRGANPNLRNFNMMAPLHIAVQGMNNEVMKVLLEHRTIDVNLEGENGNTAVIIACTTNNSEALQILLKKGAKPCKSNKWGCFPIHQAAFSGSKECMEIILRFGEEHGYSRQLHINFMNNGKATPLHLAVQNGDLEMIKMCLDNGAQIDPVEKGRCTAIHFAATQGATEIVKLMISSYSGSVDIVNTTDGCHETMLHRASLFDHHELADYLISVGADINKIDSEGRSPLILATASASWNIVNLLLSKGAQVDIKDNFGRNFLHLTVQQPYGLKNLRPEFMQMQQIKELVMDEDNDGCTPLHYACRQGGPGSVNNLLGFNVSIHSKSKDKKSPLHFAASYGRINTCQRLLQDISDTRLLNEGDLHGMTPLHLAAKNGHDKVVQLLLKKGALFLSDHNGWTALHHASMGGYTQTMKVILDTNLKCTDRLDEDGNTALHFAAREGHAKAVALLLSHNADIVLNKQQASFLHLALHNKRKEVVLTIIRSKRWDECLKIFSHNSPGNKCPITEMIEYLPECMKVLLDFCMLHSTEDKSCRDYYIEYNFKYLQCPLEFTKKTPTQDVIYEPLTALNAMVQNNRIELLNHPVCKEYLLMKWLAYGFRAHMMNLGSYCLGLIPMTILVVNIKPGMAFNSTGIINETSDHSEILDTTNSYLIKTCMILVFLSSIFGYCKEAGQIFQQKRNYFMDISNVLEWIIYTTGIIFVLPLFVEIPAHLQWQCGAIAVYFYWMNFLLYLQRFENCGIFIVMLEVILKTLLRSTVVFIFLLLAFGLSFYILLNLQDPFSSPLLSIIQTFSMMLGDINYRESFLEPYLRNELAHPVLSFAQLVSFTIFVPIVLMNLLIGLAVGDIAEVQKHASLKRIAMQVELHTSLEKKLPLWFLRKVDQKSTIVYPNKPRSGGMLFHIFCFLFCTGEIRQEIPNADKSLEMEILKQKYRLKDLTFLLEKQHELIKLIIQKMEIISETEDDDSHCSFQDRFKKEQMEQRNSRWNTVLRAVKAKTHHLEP
Outline: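 Tetracycline-induced (1 μg/mL) stable hTRPA1 in HEK T-REx cells, Fluo-4 AM loaded (3 μM, 1 h, 37 °C) in HEPES buffer pH 7.4 with probenecid; Ca2+ read at 37 °C. Compound 0.01−100 μM; HC-030031 30 μM pretreated 3 min. Responses as % of 5 μM ionomycin or of 100 μM AITC; TREx cells without TRPA1 as control; n = 4−8.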

[7] = target: T2, Transient receptor potential cation channel subfamily V member 3 (Homo sapiens) (UniProt Q8NET8); assay: Agonist activity at human TRPV3 expressed in HEK293T cells assessed as intracellular Ca2+ influx at 100 uM by Fluo-4 AM staining-based fluorescence analysis; assay type: cell-based; conditions: HEK-293T
T2 sequence (whole entry): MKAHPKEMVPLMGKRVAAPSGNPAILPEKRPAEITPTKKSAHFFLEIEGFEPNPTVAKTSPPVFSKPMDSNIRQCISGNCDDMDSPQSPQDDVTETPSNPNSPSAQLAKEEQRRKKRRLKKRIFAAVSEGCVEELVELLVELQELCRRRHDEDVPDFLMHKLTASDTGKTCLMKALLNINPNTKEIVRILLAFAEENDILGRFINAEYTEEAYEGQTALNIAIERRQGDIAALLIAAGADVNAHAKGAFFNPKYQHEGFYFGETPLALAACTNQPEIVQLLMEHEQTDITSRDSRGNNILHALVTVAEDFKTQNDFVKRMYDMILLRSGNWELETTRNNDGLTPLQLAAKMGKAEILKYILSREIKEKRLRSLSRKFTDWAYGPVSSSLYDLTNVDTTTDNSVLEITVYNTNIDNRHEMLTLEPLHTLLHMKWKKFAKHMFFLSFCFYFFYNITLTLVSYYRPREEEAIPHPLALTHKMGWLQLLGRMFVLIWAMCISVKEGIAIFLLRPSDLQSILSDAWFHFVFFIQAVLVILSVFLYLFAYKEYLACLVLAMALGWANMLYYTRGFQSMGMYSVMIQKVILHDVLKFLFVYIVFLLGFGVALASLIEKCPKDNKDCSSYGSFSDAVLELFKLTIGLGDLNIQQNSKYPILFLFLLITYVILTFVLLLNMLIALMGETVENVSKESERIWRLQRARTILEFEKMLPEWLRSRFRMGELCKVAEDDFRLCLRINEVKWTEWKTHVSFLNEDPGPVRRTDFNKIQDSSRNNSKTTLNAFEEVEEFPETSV
Outline: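 hTRPV3 transiently expressed in HEK293T; loading and assay at 25 °C, Fluo-4 with probenecid buffer pH 7.4. Agonist 100 and 300 μM menthol, 5 μM ruthenium red as reference; 100 μM compound alone or pretreated 3 min. Data as % of 1000 μM menthol.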

[8] = target: T1, Transient receptor potential cation channel subfamily V member 1; assay: Agonist activity at human brain TRPV1 expressed in HEK293T cells assessed as intracellular Ca2+ influx at 100 uM by Fluo-4 AM staining-based fluorescence analysis; assay type: cell-based; conditions: HEK-293T
Outline: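 Stable hTRPV1 in HEK293T (G418 selected), Fluo-4 loaded, 37 °C. 100 μM compound alone, or pretreated 3 min before 0.01 μM capsaicin; 10 μM BCTC reference. Data as % of 10 μM capsaicin.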

[9] = target: Transient receptor potential cation channel subfamily M member 8 (Mus musculus) (UniProt Q8R4D5); conditions: Dorsal root ganglion, HEK T-REx, 100 uM
[10] = target: Transient receptor potential cation channel subfamily M member 8 (Mus musculus) (UniProt Q8R4D5); conditions: Dorsal root ganglion, HEK T-REx, 100 uM; remark: listed apart in the source
[11] = target: Transient receptor potential cation channel subfamily M member 8 (Mus musculus) (UniProt Q8R4D5); conditions: Dorsal root ganglion, HEK T-REx, 5 to 100 uM
[12] = target: Transient receptor potential cation channel subfamily M member 8 (Mus musculus) (UniProt Q8R4D5); conditions: Dorsal root ganglion, HEK T-REx, 10 to 50 uM
[13] = target: Transient receptor potential cation channel subfamily M member 8 (Mus musculus) (UniProt Q8R4D5); conditions: Dorsal root ganglion, HEK T-REx, 3 to 30 uM
[14] = target: T1, Transient receptor potential cation channel subfamily V member 1; assay: Antagonist activity at human brain TRPV1 expressed in HEK293T cells assessed as inhibition of proton-induced intracellular Ca2+ influx at 10 uM by fluorescence-based assay; conditions: HEK-293T

## CC[C@H]1C[C@@H]2CN3CCc4c([nH]c5ccc(OC)cc45)[C@](C(=O)OC)(C2)[C@H]13 [VOACANGINE]
[1]
  inhibition: Dose-dependent effect
[2]
  IC50: 9 µM
[3]
  IC50: 50 µM
[3]; HEK-293T
  inhibition: Dose-dependent effect
[4]; HEK-293T
  Kb: 18 µM
[4]; read-out: pA2 (converted)
  Kb: 20 µM
[5]
  inhibition: Active
[6]
  Activity: inactive
[7]
  Activity: inactive
[8]
  Activity: inactive
[9]
  inhibition: Active
[10]
  inhibition: Active
[11]
  inhibition: Active
[12]
  inhibition: inactive
[13]
  inhibition: Active
[14]
  inhibition: inactive
